A short description of test [1]: inhibitors of TNFa-induced NFkB p65 translocation, primary screen, imaging, HUVEC, MLSMR starter and 10KST1 sets (AID 438;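 active = inhibition above 20% together with a positive visual image hit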;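 note: compound added about 3h40 before a 20 min TNFalpha stimulation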;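 for inhibition: signal is the nuclear over cytoplasmic p65 intensity ratio per well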). The settings on record: HUVEC TNFa-induced p65 nuclear translocation; cell count: measured here: nuclei count (cytotoxicity indicator), at 2.08 µM; inhibition: at 2 µM, stronger effect = higher value, 0% TNFa-plus-vehicle, 100% no-TNFa wells.
Test [2] is described as follows: inhibitors of mutant huntingtin aggregation, primary screen, imaging, exon1htt(103Q)mCFP cells, high-content imaging (AID 483;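 active = visual image review flags a hit and inhibition of aggregation exceeds 20%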;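 note: compound exposure lasted 3 days before fixation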;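 for nuclei count: percent of the per-plate median nuclei count of sample wells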). The following applies: exon1htt(103Q)mCFP cell line, aggregate imaging, at 2 µM; inhibition of aggregation: stronger effect = higher value; nuclei count: measured here: cell count, toxicity.
Test [3] is described as follows: inhibitors of E-selectin induction by TNFa, primary screen, imaging, HUVEC, immunofluorescence, MLSMR starter and 10KST1 sets (AID 487;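 active = visually confirmed hit in the image check and inhibition above 20%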;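 for inhibition: signal is fraction of cell area covered by stained E-selectin grains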;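 for nuclei count: 100% = median nuclei count of all wells on the same plate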). The settings on record: HUVEC TNFalpha-induced E-selectin immunofluorescence imaging, at 2 µM; inhibition: stronger effect = higher value; nuclei count: measured here: cell number, toxicity.
Test [4] addresses Voltage-gated potassium channel subunit beta-2 (Rattus norvegicus) (UniProt P62483). Description: KvBeta enzyme negative modulators, primary screen, biochemical, NADPH fluorescence (AID 622;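 active = fluorescence slope higher than the sample average by over 3 SD, cut at about -0.22 in these data, passing the limit was not always enough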;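 note: slope of raw intensity against log time taken from 70 to 1610 s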). The settings on record: recombinant KvBeta, 4-cyanobenzaldehyde reduction, at 10 µM, stronger effect = higher value.
Test [5] shares this target. Description: KvBeta positive modulators, primary screen, biochemical, NADPH fluorescence (AID 623;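 active = NADPH fluorescence slope more negative than the mean of all samples by about 3 SD, 99.7% confidence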;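 note: fluorescence intensity change per second fitted from 20 to 320 s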). The settings on record: Recombinant KvBeta, NADPH fluorescence decrease slope, 10 min; at 10 µM; stronger effect = lower value.
The target of test [6] is Muscarinic acetylcholine receptor M4 (Homo sapiens) (UniProt P08173). Description: compounds altering M4/GIRK thallium flux, either direction, primary screen, M4 allosteric agonist project, cell-based, HEK293 M4/GIRK, BTC-AM (AID 625).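 Note: thallium influx through GIRK channels coupled to M4 in HEK293 cells with BTC-AM dye.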 The following applies: at 10 µM, actives lie on both sides. In short, it runs like this: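 System: HEK293 cells with M4 receptor and GIRK channels | Incubation: Cells overnight at 37 °C, BTC-AM loading 1 h, reads 2 min total | Technique: Kinetic BTC-AM fluorescence sampled at 1 Hz, 10 s pre-addition baseline | Measure: Post-addition slope, 15–24 s, of baseline-normalized fluorescence | Control set: Carbachol positive, DMSO negative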

A short description of test [7]: inhibitors of Sendai virus-induced IRF3 signaling, primary screen, TLR/RLR signaling modifier project, cell-based, Sendai virus stimulus, luciferase, 10K MLSCN set (AID 602276;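 active = inhibition at or above 50% at 10 µM; inactive = inhibition below 50%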;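 note: firefly luciferase from ISG56 promoter only with Renilla not read in this screen; 0% = Sendai virus plus DMSO and 100% = medium plus DMSO without virus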). The settings on record: HEK293 RL24 IRF3 luciferase reporter, at 10 µM, stronger effect = higher value. In general terms: In a reporter assay the amount or activity of a reporter protein is the signal.

The nature of test [8]: inhibitors of poly I:C-induced TLR3 signaling, primary screen, cell-based, poly I:C stimulus, luciferase, 10K MLSCN set (AID 602277;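 active = inhibition of the reporter signal at or above 50%; inactive = inhibition below 50%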). The following applies: HEK293-TLR3 RL24 IRF3 luciferase reporter, at 10 µM, stronger effect = higher value.

This is an account of results in PubChem BioAssay.

Each structure is given as a SMILES string. The source made the active and inactive calls.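 Rule for the calls, unless noted: active = fluorescence slope after compound addition differing from the mean of all tested samples at 99.7% confidence, mostly higher but some lower; inactive = the rest.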

Chain of Voltage-gated potassium channel subunit beta-2 (Rattus norvegicus) (P62483 whole entry, looked up): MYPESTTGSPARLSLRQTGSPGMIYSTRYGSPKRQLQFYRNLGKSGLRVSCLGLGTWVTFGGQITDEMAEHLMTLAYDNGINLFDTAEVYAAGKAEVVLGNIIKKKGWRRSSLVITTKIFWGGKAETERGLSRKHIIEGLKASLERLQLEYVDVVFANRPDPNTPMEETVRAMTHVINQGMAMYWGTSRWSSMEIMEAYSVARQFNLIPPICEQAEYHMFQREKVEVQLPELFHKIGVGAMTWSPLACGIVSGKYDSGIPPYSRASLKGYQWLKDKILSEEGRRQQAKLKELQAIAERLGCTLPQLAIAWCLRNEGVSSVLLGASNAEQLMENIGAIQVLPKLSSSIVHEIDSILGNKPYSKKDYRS
Chain of Muscarinic acetylcholine receptor M4 (Homo sapiens) (P08173 whole entry, looked up): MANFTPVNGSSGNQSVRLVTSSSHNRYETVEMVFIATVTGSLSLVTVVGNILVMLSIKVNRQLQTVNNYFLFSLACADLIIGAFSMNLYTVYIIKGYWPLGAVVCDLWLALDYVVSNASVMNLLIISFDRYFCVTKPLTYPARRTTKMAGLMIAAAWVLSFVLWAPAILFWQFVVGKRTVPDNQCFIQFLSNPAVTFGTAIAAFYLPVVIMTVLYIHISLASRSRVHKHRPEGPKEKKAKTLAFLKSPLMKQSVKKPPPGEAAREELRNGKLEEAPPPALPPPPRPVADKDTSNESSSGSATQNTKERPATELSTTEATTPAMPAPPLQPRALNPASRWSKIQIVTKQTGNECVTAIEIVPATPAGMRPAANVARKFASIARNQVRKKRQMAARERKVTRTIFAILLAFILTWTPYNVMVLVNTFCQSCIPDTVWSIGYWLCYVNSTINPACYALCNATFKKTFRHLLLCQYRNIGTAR

The inhibition is the change of the read-out against control, counted positive when it falls. On to `COc1ccccc1N1CCN(C(=O)C2CC=CCC2C(=O)O)CC1` (centres undefined), for which, in test [1], the cell count was 444. The inhibition in test [1] was -1.8% (inactive); in test [3], 24.2% (inactive); in test [7], 18.1% (inactive); in test [8], 16.3% (inactive). Moreover, the inhibition of aggregation in test [2] is -7.5% (inactive). Moreover, the nuclei count in test [2] came out at 87.8%; in test [3], 44.5%. For the same compound, the fluorescence slope in test [4] is -0.454 (inactive); in test [6], 0.00504 (inactive). Besides, the NADPH fluorescence slope in test [5] was -1.2e-05 (inactive).

Take `CCC(C)OC(=O)C1=C(C)NC2=C(C(=O)C(C(=O)OC)C(C)C2)C1c1ccc(N(C)C)cc1` (centres undefined): the cell count in test [1] worked out at 280. Moreover, the inhibition was -2.4% (inactive) in test [1], -8.6% (inactive) in test [3], 14.7% (inactive) in test [7] and 25.6% (inactive) in test [8]. For the same compound, the inhibition of aggregation in test [2] was 12.6% (inactive). Besides, the nuclei count in test [2] was 104%; in test [3], 115%. The fluorescence slope in test [4] was -0.579 (inactive); in test [6], 0.00551 (inactive). Also, the NADPH fluorescence slope in test [5] was 2.1e-05 (inactive).

With `Cc1cccc(C)c1OCc1nnc2c3cnn(C)c3ncn12`, the cell count in test [1] was 456. Besides, the inhibition in test [1] is 8.1% (inactive); in test [3], -299% (inactive); in test [7], -9.31% (inactive); in test [8] it was -26.9% (inactive). Moreover, the inhibition of aggregation in test [2] was -5.7% (inactive). For the same compound, the results for the nuclei count in test [2] and in test [3] were 97.5% and 125%, respectively. The results for the fluorescence slope in test [4] and in test [6] were -0.533 (inactive) and 0.0037 (inactive), respectively. The NADPH fluorescence slope in test [5] is -0.000169 (inactive).

In the case of `N#Cc1c(N2C(=O)C3C4C=CC(C4)C3C2=O)sc2c1CCC2` (centres undefined), the cell count in test [1] is 493. The inhibition in test [1] was -24.7% (inactive); in test [3], -17.4% (inactive); in test [7], 14.5% (inactive); in test [8] it was 18.6% (inactive). The inhibition of aggregation in test [2] is -12.7% (inactive). Besides, the nuclei count in test [2] stood at 92.9%; in test [3], 96.7%. Besides, the fluorescence slope in test [4] was -0.417 (inactive); in test [6], 0.00524 (inactive). Moreover, the NADPH fluorescence slope in test [5] is -5.2e-05 (inactive).

Consider `Cc1cnc(-c2nnc(N(C)C(=O)C3CCOC3)s2)cn1` (centres undefined), for which the cell count in test [1] is 340. For the same compound, the inhibition is -12.1% (inactive) in test [1], 41.6% (inactive) in test [3], -2.32% (inactive) in test [7] and -11.8% (inactive) in test [8]. For the same compound, the inhibition of aggregation in test [2] is 26.6% (inactive). Further, the nuclei count in test [2] came to 79%; in test [3], 88.5%. In addition, the fluorescence slope was -0.552 (inactive) in test [4] and 0.00481 (inactive) in test [6]. Moreover, the NADPH fluorescence slope in test [5] is -6.2e-06 (inactive).

With `CCOCCn1cnc2sc(C(=O)Nc3nc(C)c(C(=O)OCC)s3)c(C)c2c1=O`, the cell count in test [1] is 785. Further, the inhibition in test [1] was -3.7% (inactive); in test [3] it was -9.6% (inactive); in test [7], 11.8% (inactive); in test [8], -0.0117% (inactive). The inhibition of aggregation in test [2] was 2.9% (inactive). The nuclei count amounted to 121% in test [2] and 105% in test [3]. For the same compound, the fluorescence slope was -0.26 (inactive) in test [4] and 0.0063 (inactive) in test [6]. Moreover, the NADPH fluorescence slope in test [5] is 4.1e-06 (inactive).

For `Cc1cc(NC(=O)c2ccc(Cl)cc2)no1`, in test [1], the cell count turned out to be 206. The inhibition is 0.8% (inactive) in test [1], -58.4% (inactive) in test [3], -41.1% (inactive) in test [7] and -168% (inactive) in test [8]. The inhibition of aggregation in test [2] is 41.9% (active). Moreover, the nuclei count came out at 92% in test [2] and 83.6% in test [3]. The fluorescence slope in test [4] was -0.561 (inactive); in test [6] it was 0.00496 (inactive). Further, the NADPH fluorescence slope in test [5] was 1.1e-05 (inactive).

Regarding `CCOc1ccccc1C1CC(=O)NC(SCC)=C1C#N` (centres undefined), the cell count in test [1] was 465. Also, the inhibition in test [1] was -13% (inactive); in test [3] it was -10% (inactive); in test [7] it was 9.15% (inactive); in test [8], 17.5% (inactive). Moreover, the inhibition of aggregation in test [2] is 18.7% (inactive). Moreover, the nuclei count worked out at 84.4% in test [2] and 130% in test [3]. Further, the fluorescence slope in test [4] was -0.326 (inactive); in test [6], 0.00457 (inactive). In addition, the NADPH fluorescence slope in test [5] is -7.3e-05 (inactive).

For `COCCCNC(=O)C1CCCN(C(=O)Nc2ccc(OC)cc2)C1` (centres undefined), the cell count in test [1] was 675. The inhibition in test [1] was -14.8% (inactive); in test [3], 52.7% (inactive); in test [7], 16.2% (inactive); in test [8], 4.9% (inactive). The inhibition of aggregation in test [2] is -11.8% (inactive). Also, the nuclei count was found to be 107% in test [2] and 49.2% in test [3]. The fluorescence slope in test [4] was -0.315 (inactive); in test [6] it was 0.007 (inactive). Moreover, the NADPH fluorescence slope in test [5] was -5.2e-05 (inactive).

As for `COc1ccc(C2CC(c3ccc(Cl)cc3)Nc3nc(NC(=O)c4ccco4)nn32)cc1` (centres undefined), the cell count in test [1] stood at 574. Moreover, the inhibition in test [1] is -11.9% (inactive); in test [3], 27.9% (inactive); in test [7], 14.1% (inactive); in test [8], 24.6% (inactive). Moreover, in test [2], the inhibition of aggregation was -6.2% (inactive). The nuclei count in test [2] amounted to 98.1%; in test [3], 91.8%. Further, the results for the fluorescence slope in test [4] and in test [6] were -0.427 (inactive) and 0.00611 (inactive), respectively. Further, the NADPH fluorescence slope in test [5] was -6.7e-05 (inactive).

Consider `CCN(CC)C(=O)CSc1nc2ccccc2c(=O)n1CCC(=O)NCc1ccc(F)cc1`, for which the cell count in test [1] worked out at 471. The inhibition in test [1] was -6.6% (inactive); in test [3], -22% (inactive); in test [7], -10.2% (inactive); in test [8] it was -7.71% (inactive). Also, in test [2], the inhibition of aggregation is 15.2% (inactive). The nuclei count in test [2] came to 108%; in test [3] it was 112%. Further, the values for the fluorescence slope in test [4] and in test [6] were -0.516 (inactive) and 0.00599 (inactive), respectively. For the same compound, in test [5], the NADPH fluorescence slope is 5.1e-05 (inactive).

Take `CCOc1ccccc1NS(=O)(=O)c1c(C)noc1C`: in test [1], the cell count is 389. Moreover, the inhibition in test [1] is 5.5% (inactive); in test [3], -3.1% (inactive); in test [7] it was 0.4% (inactive); in test [8], 24.4% (inactive). In addition, in test [2], the inhibition of aggregation is 42.8% (inactive). For the same compound, the nuclei count in test [2] is 97.1%; in test [3], 111%. Also, the fluorescence slope was -0.461 (inactive) in test [4] and 0.00758 (inactive) in test [6]. Moreover, the NADPH fluorescence slope in test [5] is 4.7e-05 (inactive).

As for `COc1cc(CNc2ccc(N3CCOCC3)c(C(=O)O)c2)ccc1OCC(N)=O`, in test [1], the cell count stood at 362. In addition, the inhibition in test [1] is -2.2% (inactive); in test [3], 26.6% (inactive); in test [7], 5.32% (inactive); in test [8], 9.86% (inactive). Besides, the inhibition of aggregation in test [2] was -15.5% (inactive). In addition, the nuclei count in test [2] amounted to 99.3%; in test [3], 98.6%. For the same compound, the fluorescence slope in test [4] was -0.343 (inactive); in test [6], 0.00665 (inactive). In addition, the NADPH fluorescence slope in test [5] was 0.000117 (inactive).

For the compound `CC(O)c1nc2ccccc2n1C1CCCCC1` (centres undefined), the cell count in test [1] came out at 631. Besides, the inhibition in test [1] was -19.6% (inactive); in test [3] it was -16.4% (inactive); in test [7], 20.2% (inactive); in test [8] it was 24.7% (inactive). Also, the inhibition of aggregation in test [2] was -4.7% (inactive). Besides, the nuclei count in test [2] came to 99.7%; in test [3] it was 111%. For the same compound, the fluorescence slope was -0.585 (inactive) in test [4] and 0.00511 (inactive) in test [6]. Also, in test [5], the NADPH fluorescence slope is 4.8e-06 (inactive).
